Bioassay records as filed in PubChem.
TDP2 inh: TDP2 (human) inhibition, absorbance primary screen; O95551; recombinant TDP2, T5PNP hydrolysis, p-nitrophenol absorbance 415 nm; inhibition, % at 12.8 µM; actives 0.34% (n = 370,000); AID 720702;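 active = inhibition above the mean of all tested compounds plus 3 SD, set per campaign, cut at about 25% in these data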;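 note: 0% = DMSO with enzyme and 100% = buffer with substrate but no TDP2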
Target sequence (O95551 whole entry, looked up): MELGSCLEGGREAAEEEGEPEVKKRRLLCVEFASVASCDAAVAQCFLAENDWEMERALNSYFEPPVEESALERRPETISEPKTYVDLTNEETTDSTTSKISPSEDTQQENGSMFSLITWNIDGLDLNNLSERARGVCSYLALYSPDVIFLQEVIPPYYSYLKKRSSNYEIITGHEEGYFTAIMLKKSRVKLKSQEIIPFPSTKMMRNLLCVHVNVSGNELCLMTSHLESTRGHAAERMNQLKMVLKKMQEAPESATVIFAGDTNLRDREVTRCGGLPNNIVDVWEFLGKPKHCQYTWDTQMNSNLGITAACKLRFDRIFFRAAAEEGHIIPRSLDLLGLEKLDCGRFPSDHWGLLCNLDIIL
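System – recombinant human TDP2 · Amount – 120 nM TDP2 per well · Buffer or medium – Mg2+-containing Tris-HCl buffer, pH 7.5 · Reagent – T5PNP substrate, 5 mM · Dosing – 12.8 µM single point, 1% DMSO · Incubation – 2 h at 37 °C · Measured by – epi absorbance · Read-out basis – percent inhibition · Benchmarks – high control without enzyme, low control DMSO plus TDP2 · Repeats – singlicate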
MBD2 DNA inh: MBD2-methylated oligo binding inhibition. Q9UBB5. TR-FRET, MBD2 binding to methylated oligonucleotide. inhibition, % at 4.4 µM. actives 0.31% (n = 370,000); in the data active = inhibition above about 13%
UHRF1 binding: human UHRF1 methylated DNA binding inhibitors | Q96T88 | UHRF1 binding to methylated oligo, TR-FRET | inhibition, % at 4.4 µM | actives 0.75% (n = 370,000) | AID 687016;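 note: UHRF1 SRA domain binding a hemimethylated CpG hairpin DNA probe; 0% = median of test compound wells and 100% = reference inhibitor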
LEDGF integ inh: blocks HIV-1 LEDGF/p75-dependent DNA integration. TR-FRET IN-LEDGF/p75 DNA integration, Eu/Cy5. inhibition, % at 3.7 µM. actives 0.64% (n = 370,000);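 active = inhibition above the screen-wide mean plus 3 SD, cut at about 13% in these data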;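 note: signal is the Cy5 over europium emission ratio at 671 and 618 nm; 0% = plate median of compound wells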
UHRF1 DNA bind: UHRF1 methyl-oligo binding inhibition as MBD2 counter-screen; shares compounds with MBD2 DNA inh; UHRF1 binding to methylated oligonucleotide, TR-FRET; inhibition, % at 4.4 µM; actives 25% (n = 1,000);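 note: UHRF1 SRA domain binding a labeled hemimethylated CpG hairpin DNA; 0% = vehicle only and 100% = reference inhibitor with vehicle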
MBD2 DBD conf: MBD2-DBD methyl-DNA binding inhibition, TR-FRET confirmation. shares compounds with MBD2 DNA inh. TR-FRET MBD2-DBD binding to methylated oligonucleotide. inhibition, % at 4.4 µM. actives 26% (n = 1,000). AID 720531; in the data active = inhibition above about 14%
The depositor's hits bear a star. A selection: hits, their analogues and other compounds. The true share with any hit is near 1.6%. Cut-off read from the data, not from the text of the source, unless noted: active = inhibition above about 21%; inactive = the rest.

What do the screens show for `COc1ccc(Cn2c(=O)[nH]c3cc(OC)c(OC)cc3c2=O)cc1`?
TDP2 inh: 6.1; MBD2 DNA inh: 16.6*; UHRF1 binding: 31.1*; LEDGF integ inh: 0.7; UHRF1 DNA bind: 5.5; MBD2 DBD conf: 2.9

How did N#CC1=C(c2ccccc2)/C(=C/c2ccccc2)OC1=O do in these assays?
TDP2 inh: 20.7; MBD2 DNA inh: 2.0; UHRF1 binding: -2.4; LEDGF integ inh: -0.4

How did CCCCCCC12C(=Cc3cc(C)ccc31)c1ccccc1C(CC(=O)NCc1ccccc1)N2C(=O)OC (stereo not given) do in these assays?
TDP2 inh: -2.5; MBD2 DNA inh: 29.3*; UHRF1 binding: 54.4*; LEDGF integ inh: 6.9; UHRF1 DNA bind: 3.8; MBD2 DBD conf: 1.1

Results for CC1CCCCN1C(=O)CNCc1ccc(F)cc1 (stereo not given) ?
TDP2 inh: 21.7; MBD2 DNA inh: 36.8*; UHRF1 binding: 0.4; LEDGF integ inh: 0.1; UHRF1 DNA bind: 5.6; MBD2 DBD conf: 1.9

How did COc1cccc(C(NC(C)=O)c2nc(-c3ccncc3)cs2)c1 (stereo not given) do in these assays?
TDP2 inh: -3.2; MBD2 DNA inh: -9.6; UHRF1 binding: -0.2; LEDGF integ inh: -2.6

Results for CC(C)CC(O)(CC(C)C)C(=O)NNc1ccccc1 ?
TDP2 inh: 10.6; MBD2 DNA inh: 0.5; UHRF1 binding: 0.1; LEDGF integ inh: -0.2

What do the screens show for `O=C(C1COc2ccccc2O1)N1CCOCC1` (stereo not given)?
TDP2 inh: -9.6; MBD2 DNA inh: 13.5*; UHRF1 binding: 2.6; LEDGF integ inh: -7.4; UHRF1 DNA bind: 9.8; MBD2 DBD conf: 5.6

Results for O=C(Cn1cc(COc2cccc([N+](=O)[O-])c2)nn1)c1ccc(O)cc1 ?
TDP2 inh: 1.6; MBD2 DNA inh: 13.3*; UHRF1 binding: 21.3*; LEDGF integ inh: 5.7; UHRF1 DNA bind: 10.6; MBD2 DBD conf: 9.3

What do the screens show for `Cc1ccccc1CC1(CO)CCCN(C(=O)CCN2CCCO2)C1` (stereo not given)?
TDP2 inh: -10.0; MBD2 DNA inh: 16.0*; UHRF1 binding: 2.4; LEDGF integ inh: 4.9; UHRF1 DNA bind: 4.4; MBD2 DBD conf: 3.3

How did CCc1nc2c(OCC(=O)C(C)(C)C)cccn2c1N(C)C(=O)Nc1ccccc1OC do in these assays?
TDP2 inh: 11.7; MBD2 DNA inh: 1.4; UHRF1 binding: -1.2; LEDGF integ inh: 3.0

What do the screens show for `Cc1ccccc1NC(=O)c1ccc(CN2CCc3ccccc3C2)cc1`?
TDP2 inh: -3.5; MBD2 DNA inh: 33.6*; UHRF1 binding: 0.5; LEDGF integ inh: 0.7; UHRF1 DNA bind: 5.5; MBD2 DBD conf: 2.8

What do the screens show for `Cc1cc(NS(=O)(=O)c2ccc(NC(=O)CSc3nnc(-c4ccco4)n3-c3ccc(Cl)cc3)cc2)nc(C)n1`?
TDP2 inh: -6.0; MBD2 DNA inh: 3.7; UHRF1 binding: 1.6; LEDGF integ inh: -1.9

What do the screens show for `O=C(CSc1nnc(SCc2ccc(Cl)cc2)s1)N1CCN(C(=O)c2ccco2)CC1`?
TDP2 inh: -6.4; MBD2 DNA inh: 2.9; UHRF1 binding: 3.6; LEDGF integ inh: 0.1

What do the screens show for `CCc1nc2c(OCc3cccc(OC)c3)cccn2c1N(C)C(=O)c1ccccc1F`?
TDP2 inh: -2.4; MBD2 DNA inh: 25.7*; UHRF1 binding: -2.0; LEDGF integ inh: -2.1; UHRF1 DNA bind: 3.3; MBD2 DBD conf: 1.1

What do the screens show for `COC(=O)c1ccc(C(=O)OC)c(NC(=O)Cc2cccs2)c1`?
TDP2 inh: -5.6; MBD2 DNA inh: 16.2*; UHRF1 binding: 20.0; LEDGF integ inh: 1.3; UHRF1 DNA bind: 21.6*; MBD2 DBD conf: 15.4*

How did CCSc1nc(C)nc2sc(C)c(C)c12 do in these assays?
TDP2 inh: 5.7; MBD2 DNA inh: 29.0*; UHRF1 binding: -1.2; LEDGF integ inh: -1.1; UHRF1 DNA bind: 7.6; MBD2 DBD conf: 2.0

What do the screens show for `O=C(O)C1=C[C@@H](c2coc3ccccc3c2=O)C[C@@H](OCc2ccc(CO)cc2)O1`?
TDP2 inh: 2.3; MBD2 DNA inh: 0.1; UHRF1 binding: 0.2; LEDGF integ inh: 3.2

How did COc1ccc(Cc2nnc(NC(=O)C3CCCO3)s2)cc1 (stereo not given) do in these assays?
TDP2 inh: -14.8; MBD2 DNA inh: 15.3*; UHRF1 binding: -1.7; LEDGF integ inh: -0.7; UHRF1 DNA bind: 11.5; MBD2 DBD conf: 4.2

What do the screens show for `C[C@@H]1CCCCO[C@@H](CN(C)C(=O)c2ccncc2)[C@@H](C)CN([C@H](C)CO)C(=O)c2cc(N(C)C)ccc2O1`?
TDP2 inh: 0.2; MBD2 DNA inh: 0.9; UHRF1 binding: 0.0; LEDGF integ inh: -1.4

Results for CC(C)C[C@@H](CN)NC(=O)c1nc[nH]c1C(=O)N[C@@H](Cc1ccccc1)C(=O)CNC[C@H](C)NC(=O)c1nc[nH]c1C(=O)N[C@@H](C)C(=O)O ?
TDP2 inh: 10.2; MBD2 DNA inh: -1.9; UHRF1 binding: 1.7; LEDGF integ inh: -3.3

What do the screens show for `COc1ccccc1-c1ccc(SCc2ccccc2)nn1`?
TDP2 inh: 2.2; MBD2 DNA inh: 0.5; UHRF1 binding: -1.2; LEDGF integ inh: 0.9

How did CCOC(=O)c1cc2c(ccn2C)n1Cc1ccccc1Cl do in these assays?
TDP2 inh: -0.6; MBD2 DNA inh: -2.9; UHRF1 binding: 1.6; LEDGF integ inh: -0.3

What do the screens show for `CCOC(=O)NC(=S)Nc1cccc(NC(=S)NC(=O)OCC)c1`?
TDP2 inh: 4.7; MBD2 DNA inh: -0.8; UHRF1 binding: 0.0; LEDGF integ inh: -3.9

How did CN1C(=O)C(CC(=O)Nc2ccc3c(c2)Cc2ccccc2-3)N(C)C1=O (stereo not given) do in these assays?
TDP2 inh: 8.4; MBD2 DNA inh: 3.6; UHRF1 binding: -4.1; LEDGF integ inh: -0.5

Results for O=c1[nH]c(SCCOc2ccccc2F)nc2ccccc12 ?
TDP2 inh: 2.0; MBD2 DNA inh: 13.9*; UHRF1 binding: 22.7*; LEDGF integ inh: 2.1; UHRF1 DNA bind: 5.8; MBD2 DBD conf: 2.3

How did Cc1ccc(N2NC(=O)/C(=C/c3ccc(-c4ccc(Cl)c(C(=O)O)c4)o3)C2=O)cc1C do in these assays?
TDP2 inh: -5.1; MBD2 DNA inh: -1.5; UHRF1 binding: 4.1; LEDGF integ inh: -2.1

Results for CCN(CC)CCOc1ccc2c(c1)C(=NO)c1cc(OCCN(CC)CC)ccc1-2 ?
TDP2 inh: 11.3; MBD2 DNA inh: 41.0*; UHRF1 binding: 54.2*; LEDGF integ inh: -1.5; UHRF1 DNA bind: 61.8*; MBD2 DBD conf: 47.3*

Results for CN1CCN(S(=O)(=O)c2ccc(NC(=O)c3ccccc3Cl)cc2)CC1 ?
TDP2 inh: 0.4; MBD2 DNA inh: -3.7; UHRF1 binding: 0.7; LEDGF integ inh: 2.0

Results for COc1ncccc1-c1cc2nc(NCCCN(C)C)n(C)c(=O)c2s1 ?
TDP2 inh: 13.1; MBD2 DNA inh: 14.0*; UHRF1 binding: 17.5; LEDGF integ inh: 0.4; UHRF1 DNA bind: 29.7*; MBD2 DBD conf: 17.3*
